Data reported in ChEMBL document CHEMBL3124867, “Hepatitis C replication inhibitors that target the viral NS4B protein” (J Med Chem, 2014).

Legend:
[1] = test system: Rattus norvegicus; assay: Prodrug conversion in CD rat assessed as 4-(3-chloro-6-cyclopropyl-8-(trifluoromethyl)imidazo[1,2-a]pyridine-2-carbonyl)-1-((trans)-4-hydroxycyclohexyl)piperazin-2-one level at 300 mg/kg, po; type: ADME, organism-based; set-up: dose 300 mg/kg, route oral; conditions: in vivo
How it was run: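 CD rats were given a single oral dose of 300 mg/kg of parent suspension or of prodrug. Plasma was assayed for the parent drug and for uncleaved prodrug.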

[2] = Displacement of [3H]-3-(1-(3-chloro-6-isopropyl-8-(trifluoromethyl)imidazo[1,2-a]pyridine-2-carbonyl)piperidin-4-yl)oxazolidin-2-one from HCV genotype 1b C-terminal His-tagged NS4B (1 to 261 aa) expressed in baculovirus infected SF9 cells after overnight incubation; set-up: species or system Hepatitis C virus subtype 1b
[3] = test system: Hepatitis C virus; assay: Antiviral activity against Hepatitis C virus genotype 1b infected in human HuH7 cells after 48 hrs by luciferase reporter gene assay; type: functional, organism-based, Hepacivirus hominis; conditions: Huh-7, 48 h
[4] = test system: Hepatitis C virus; assay: Antiviral activity against Hepatitis C virus genotype 1b expressing NS4B V105M mutant infected in human HuH7 cells after 48 hrs by luciferase reporter gene assay; type: functional, organism-based, Hepacivirus hominis; conditions: Huh-7, 48 h
[5] = test system: Hepatitis C virus; assay: Antiviral activity against Hepatitis C virus genotype 1b expressing NS4B H94N mutant infected in human HuH7 cells after 48 hrs by luciferase reporter gene assay; type: functional, organism-based, Hepacivirus hominis; conditions: Huh-7, 48 h
[6] = test system: Hepatitis C virus; assay: Antiviral activity against Hepatitis C virus genotype 1a infected in human HuH7 cells after 48 hrs by luciferase reporter gene assay; type: functional, organism-based, Hepacivirus hominis; conditions: subtype 1a, Huh-7, 48 h
[7] = Lipophilicity, log D of the compound by chromatographic analysis; type: physicochemical
How it was run: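 Lipophilicity was measured chromatographically and reported as ChromLogD; ≥6 replicates.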

[8] = test system: Huh-7; assay: Cytotoxicity against human HuH7 cells at 50 uM after 2 days by Cell Titer Glo assay; type: cell-based; conditions: huh-7, 48 h
How it was run: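 Huh7 cells were exposed to compound at 50 μM for 2 days and scored for cellular toxicity.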

[9] = test system: Hepatitis C virus; assay: Antiviral activity against wild-type Hepatitis C virus genotype 1a infected in PXB mouse assessed as log reduction in viral mRNA titer at 100 mg/kg, po bid every 12 hrs for 7 days relative to control; type: functional, Hepacivirus hominis, subtype 1a
How it was run: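 PXB mice were infected with HCV genotype 1a wild-type virus and treated 5−8 weeks later (n = 4/group). Oral dosing b.i.d. for 7 days: prodrug at 10 or 30 mg/kg, or positive control at 100 mg/kg. Serum HCV RNA titers (viral load) were followed over the course of dosing.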

Stability [1]	Structure (SMILES)	IC50 [2] [nM]	EC50 [3] [nM]	EC50 [4] [nM]	EC50 [5] [nM]	EC50 [6] [nM]	chromatographic logD [7]	Activity [8]	FC [9]
Stable	CN(C)CC(=O)O[C@H]1CC[C@H](N2CCN(C(=O)c3nc4c(C(F)(F)F)cc(C5CC5)cn4c3Cl)CC2=O)CC1								
	O=C(c1nn2c(C(F)(F)F)cc(C3CC3)cc2c1Cl)N1CCC2(OCC3(CC3)CO2)C(O)C1 (racemic)	10	1.9	250	39	4			
	Cn1c(C(=O)N2CCN([C@H]3CC[C@H](O)CC3)C(=O)C2)nc2c(C(F)(F)F)cc(C3CC3)cc21	24	3	230	150	0.5	4.3	Non-toxic	
	CNC(=O)c1c(-c2ccc(F)cc2)oc2cc(N(CCO)S(C)(=O)=O)c(C3CC3)cc12 [NESBUVIR]								2.2
	O=C(c1nc2c(C(F)(F)F)cc(C3CC3)cn2c1Cl)N1CCC2(OCC3(CC3)CO2)C(O)C1 (racemic)	28	4.3	770	230	14			
Stable	O=C(O)COCC(=O)O[C@H]1CC[C@H](N2CCN(C(=O)c3nc4c(C(F)(F)F)cc(C5CC5)cn4c3Cl)CC2=O)CC1								
	O=C(c1nn2c(C(F)(F)F)cc(C3CC3)cc2c1Cl)N1CCN(C(=O)[C@H]2C[C@H](O)C2)CC1	< 40	8.3	> 1000	330	2			
	O=C(c1nn2c(C(F)(F)F)cc(C3CC3)cc2c1Cl)N1CCN([C@H]2C[C@@H]3C[C@@H]3[C@H]2O)C(=O)C1	18	14	> 1000	> 1000	41			
	O=C(c1nn2c(C(F)(F)F)cc(C3CC3)cc2c1Cl)N1CCN([C@H]2C[C@H]3C[C@H]3[C@H]2O)C(=O)C1	16	30	> 1000	> 1000	120			
	O=C(c1nn2c(C(F)(F)F)cc(C3CC3)cc2c1Cl)N1CCN([C@H]2CC[C@H](O)CC2)C(=O)C1	12	2	310	32	0.3	4.1	Non-toxic	
	O=C(c1nn2c(C(F)(F)F)cc(C3CC3)cc2c1Cl)N1CCN([C@@H]2C[C@@H]3C[C@@H]3[C@@H]2O)C(=O)C1	23	19	> 1000	> 1000	95			
	O=C(c1oc2c(C(F)(F)F)cc(C3CC3)cc2c1Cl)N1CCN([C@H]2CC[C@H](O)CC2)C(=O)C1	4	0.8	110	22	0.09	5.1	Non-toxic	
	O=C(c1nn2c(C(F)(F)F)cc(C3CC3)cc2c1Cl)N1CCN([C@@H]2C[C@H]3C[C@H]3[C@@H]2O)C(=O)C1	18	4.9	400	64	7.9			
Stable	O=C(CO)O[C@H]1CC[C@H](N2CCN(C(=O)c3nc4c(C(F)(F)F)cc(C5CC5)cn4c3Cl)CC2=O)CC1								
	O=C(c1nn2c(C(F)(F)F)cc(C3CC3)cc2c1Cl)N1CCC(N2CCOC2=O)CC1	37	5	370	94	2			
	O=C(c1nn2c(C(F)(F)F)cc(C3CC3)cc2c1Cl)N1CCN([C@@H]2C[C@H]3C[C@H]3[C@H]2O)C(=O)C1	23	2.3	65	38	4			
	O=C(c1nc2c(C(F)(F)F)cc(C3CC3)cn2c1Cl)N1CCN([C@@H]2C[C@H]3C[C@H]3C2)C(=O)C1	58	1	59	20	1.4			
	O=C(c1nc2c(C(F)(F)F)cc(C3CC3)cn2c1Cl)N1CCC(N2CCOC2=O)CC1	76	12	> 1000	370	8.3			
	O=C(c1nc2c(C(F)(F)F)cc(C3CC3)cn2c1Cl)N1CCN(C(=O)[C@H]2C[C@H](O)C2)CC1	100	19	> 1000	720	6.3			
Stable	CCC(=O)O[C@H]1CC[C@H](N2CCN(C(=O)c3nc4c(C(F)(F)F)cc(C5CC5)cn4c3Cl)CC2=O)CC1								
